According to ChEMBL document CHEMBL3817745, “Structure-Activity Relationship for the 4(3H)-Quinazolinone Antibacterials” (J Med Chem, 2016):
Converted amounts (≈) assume the structure as drawn. The source made the active and inactive calls. The rule behind the calls is not given here.

Key:
Staphylococcus aureus [1] = experiment: […] activity against methicillin-susceptible Staphylococcus aureus ATCC 29213; assay type: functional; conditions: read-out: MBC99.9
[2] = system: Staphylococcus epidermidis; experiment: Antibacterial activity against Staphylococcus epidermidis ATCC 35547 incubated for 16 to 20 hrs by microdilution method; assay type: functional
Procedure, shortened: (§1)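 CLSI broth microdilution. 2-fold serial dilutions were made in cation-adjusted Mueller–Hinton broth, with 5% lysed horse blood added for Streptococcus strains, in triplicate. Inoculum 5×10^5 CFU/mL. Plates incubated 36 °C for 16–20 h. MIC taken as the lowest concentration visibly inhibiting growth.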

Staphylococcus aureus [3] = experiment: […] activity against multidrug resistant Staphylococcus aureus ATCC 27660; assay type: functional; conditions: read-out: MBC99.9
[4] = system: Staphylococcus haemolyticus; experiment: Antibacterial activity against Staphylococcus haemolyticus ATCC 29970 incubated for 16 to 20 hrs by microdilution method; assay type: functional
Plasma = experiment: Drug level in plasma of ICR mouse neutropenic thigh model of methicillin-resistant Staphylococcus aureus NRS70 infection at 10 mg/kg, sc tid administered every 8 hrs starting from 1 hr post infection and measured 7 hrs post last dose by UPLC analysis; assay type: ADME, organism-based; conditions: in vivo, BLD = below limit of detection
Procedure, shortened: (§2)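 Neutropenic thigh model (cyclophosphamide 200 mg/kg ip, NRS70 im), sc doses at 1, 9 and 17 h; at 24 h cardiac blood and uninfected thigh taken (n = 8 per group); thigh homogenate supernatant and plasma acetonitrile-quenched with internal standard, analysed by UPLC with MRM detection.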

Staphylococcus aureus [5] = experiment: Antibacterial activity against methicillin-resistant Staphylococcus aureus NRS70 in ICR mouse neutropenic thigh infection model assessed as reduction in bacterial load at 10 mg/kg, sc tid administered every 8 hrs starting from 1 hr post infection and measured 7 hrs post last dose; assay type: functional, organism-based
Procedure, shortened: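 Female ICR mice (n = 8 per group) made neutropenic with ip cyclophosphamide 200 mg/kg at 4 days and 1 day pre-infection; 100 μL NRS70 (~1×10^6 CFU/mL in brain–heart infusion) injected im into right thigh; sc doses at 1, 9, 17 h; thighs harvested at 24 h, homogenized, plated in triplicate on LB agar; log10 CFU/g.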

[6] = Drug level in uninfected thighs of ICR mouse neutropenic thigh model of methicillin-resistant Staphylococcus aureus NRS70 infection at 10 mg/kg, sc tid administered every 8 hrs starting from 1 hr post infection and measured 7 hrs post last dose by UPLC analysis; assay type: ADME, organism-based; conditions: in vivo, BLD = below limit of detection; procedure, shortened: as §2
Staphylococcus aureus [7] = experiment: Antibacterial activity against mecA-positive multidrug resistant Staphylococcus aureus NRS120 incubated for 16 to 20 hrs by microdilution method; assay type: functional
Staphylococcus aureus [8] = experiment: […] activity against methicillin-resistant Staphylococcus aureus NRS70; assay type: functional; conditions: read-out: MBC99.9
Enterococcus faecium = experiment: Antibacterial activity against Enterococcus faecium NCTC 7171 incubated for 16 to 20 hrs by microdilution method; assay type: functional; procedure, shortened: as §1
Staphylococcus aureus [9] = experiment: Antibacterial activity against mecA-positive multidrug resistant Staphylococcus aureus NRS119 incubated for 16 to 20 hrs by microdilution method; assay type: functional
[10] = Plasma concentration in ICR mouse neutropenic thigh model of methicillin-resistant Staphylococcus aureus NRS70 infection at 20 mg/kg, sc tid administered every 8 hrs starting from 1 hr post infection and measured 7 hrs post last dose by UPLC analysis; assay type: ADME, organism-based; procedure, shortened: as §2
Mus musculus [11] = experiment: AUC (0 to infinity) in ICR mouse peritonitis model infected with methicillin resistant Staphylococcus aureus ATCC 27660 at 10 mg/kg, iv administered as single dose by UPLC analysis; assay type: ADME, organism-based; set-up: dose 10 mg/kg, time infinity, route intravenous; conditions: in vivo
Mus musculus [12] = experiment: Cmax in ICR mouse peritonitis model infected with methicillin resistant Staphylococcus aureus ATCC 27660 at 10 mg/kg, po administered as single dose through gavage measured at 0.5 hrs post dose by UPLC analysis; assay type: ADME, organism-based; set-up: dose 10 mg/kg, route oral; conditions: in vivo
Procedure, shortened: (§3)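 Female ICR mice, single 10 mg/kg oral gavage in 25% DMSO/55% propylene glycol/20% PBS (2.5 mg/mL); n = 3 per time point; terminal blood 0.5–30 h; plasma protein-precipitated with acetonitrile containing internal standard, quantified by UPLC-UV or MRM against mouse-plasma calibration curve (0–50 μg/mL).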

[13] = Drug level in uninfected thighs of ICR mouse neutropenic thigh model of methicillin-resistant Staphylococcus aureus NRS70 infection at 20 mg/kg, sc tid administered every 8 hrs starting from 1 hr post infection and measured 7 hrs post last dose by UPLC analysis; assay type: ADME, organism-based; conditions: read-out: Drug uptake; procedure, shortened: as §2
Mus musculus [14] = experiment: Volume of distribution in ICR mouse peritonitis model infected with methicillin resistant Staphylococcus aureus ATCC 27660 at 10 mg/kg, iv administered as single dose measured up to 24 hrs by UPLC analysis; assay type: ADME, organism-based; conditions: in vivo, 24 h
Mus musculus [15] = experiment: Tmax in ICR mouse peritonitis model infected with methicillin resistant Staphylococcus aureus ATCC 27660 at 10 mg/kg, po administered as single dose through gavage by UPLC analysis; assay type: ADME, organism-based; conditions: in vivo; procedure, shortened: as §3
[16] = Solubility of compound in water; assay type: physicochemical; conditions: buffer
Mus musculus [17] = experiment: AUC (0 to last) in ICR mouse peritonitis model infected with methicillin resistant Staphylococcus aureus ATCC 27660 at 10 mg/kg, po administered as single dose through gavage measured after 30 hrs by UPLC analysis; assay type: ADME, organism-based; set-up: dose 10 mg/kg, time 0 - last, route oral; conditions: in vivo, 30 h; procedure, shortened: as §3
Mus musculus [18] = experiment: T>MIC in ICR mouse at 10 mg/kg, iv administered as single dose by UPLC analysis
Mus musculus [19] = experiment: Terminal half life in ICR mouse peritonitis model infected with methicillin resistant Staphylococcus aureus ATCC 27660 at 10 mg/kg, iv administered as single dose by UPLC analysis; assay type: ADME, organism-based; conditions: in vivo
Mus musculus [20] = experiment: AUC (0 to infinity) in ICR mouse peritonitis model infected with methicillin resistant Staphylococcus aureus ATCC 27660 at 10 mg/kg, po administered as single dose through gavage by UPLC analysis; assay type: ADME, organism-based; set-up: dose 10 mg/kg, route oral, time infinity; conditions: in vivo; procedure, shortened: as §3
Mus musculus [21] = experiment: Terminal half life in ICR mouse peritonitis model infected with methicillin resistant Staphylococcus aureus ATCC 27660 at 10 mg/kg, po administered as single dose through gavage by UPLC analysis; assay type: ADME, organism-based; conditions: in vivo; procedure, shortened: as §3
Mus musculus [22] = experiment: T>MIC in ICR mouse at 10 mg/kg, po administered as single dose through gavage by UPLC analysis
Mus musculus [23] = experiment: Clearance in ICR mouse peritonitis model infected with methicillin resistant Staphylococcus aureus ATCC 27660 at 10 mg/kg, iv administered as single dose measured up to 8 hrs by UPLC analysis relative to hepatic blood flow; assay type: ADME, organism-based; conditions: in vivo
Procedure, shortened: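 Fast PK: female ICR mice (n = 2 per time point) given single tail-vein iv injection at 5, 10 or 20 mg/kg in 25% DMSO/65% propylene glycol/10% water (2.5, 5 or 10 mg/mL); terminal cardiac blood at 5 min, 40 min, 2, 4, 8 h; plasma analysed by UPLC with internal standard calibration.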

Mus musculus [24] = experiment: Oral bioavailability in ICR mouse peritonitis model infected with methicillin resistant Staphylococcus aureus ATCC 27660 at 10 mg/kg administered as single dose through gavage by UPLC analysis; assay type: ADME, organism-based; conditions: in vivo; procedure, shortened: as §3

Q: With CC(=O)NC[C@H]1CN(c2ccc(N3CCOCC3)c(F)c2)C(=O)O1 [LINEZOLID] as the compound, how does the MBC (Staphylococcus aureus [1]) read?
A: Its MBC is 16 µg/mL (≈ 47.4 µM).

Q: And the MIC [2]?
A: The MIC was 1 µg/mL (≈ 2.96 µM).

Q: What about the MBC (Staphylococcus aureus [3]) of the same compound?
A: Its MBC is 16 µg/mL (≈ 47.4 µM).

Q: What about the MIC [4] of the same compound?
A: The MIC was 2 µg/mL (≈ 5.93 µM).

Q: And the Cp (Plasma)?
A: Its Cp is “BLD”.

Q: And the Activity (Staphylococcus aureus [5])?
A: Its Activity is “Active”.

Q: What about the Drug uptake [6] of the same compound?
A: Its Drug uptake is “BLD”.

Q: And the MIC (Staphylococcus aureus [7])?
A: Its MIC is 32 µg/mL (≈ 94.9 µM).

Q: What about the MBC (Staphylococcus aureus [8]) of the same compound?
A: Its MBC is 8 µg/mL (≈ 23.7 µM).

Q: And the MIC (Enterococcus faecium)?
A: Its MIC is 2 µg/mL (≈ 5.93 µM).

Q: And the MIC (Staphylococcus aureus [9])?
A: The MIC was 32 µg/mL (≈ 94.9 µM).

Q: Which concentration at 7 h [10] does the source give for C#Cc1ccc(/C=C/c2nc3ccccc3c(=O)n2-c2cccc(C(=O)[O-])c2)cc1.[Na+] here?
A: Its concentration at 7 h is 2430 ng/mL.

Q: And the AUC (Mus musculus [11])?
A: The AUC was 1570 µg·min/mL.

Q: And the Cmax (Mus musculus [12])?
A: Its Cmax is 2.7 µg/mL.

Q: And the concentration at 7 h [13]?
A: The concentration at 7 h was 220 ng/mL.

Q: What about the Vd (Mus musculus [14]) of the same compound?
A: The Vd was 3.58 L/kg.

Q: What about the Tmax (Mus musculus [15]) of the same compound?
A: The Tmax was 30 min.

Q: What about the solubility [16] of the same compound?
A: Its solubility is 1.5 mg/mL.

Q: And the AUClast (Mus musculus [17])?
A: The AUClast was 552 µg·min/mL.

Q: What about the “T>MIC” value (Mus musculus [18]) of the same compound?
A: Its value is 24 h.

Q: What about the “beta t1/2” value (Mus musculus [19]) of the same compound?
A: Its value is 6.5 h.

Q: What about the AUC (Mus musculus [20]) of the same compound?
A: Its AUC is 582 µg·min/mL.

Q: And the “beta t1/2” value (Mus musculus [21])?
A: The value was 6.6 h.

Q: And the “T>MIC” value (Mus musculus [22])?
A: The value was 30 h.

Q: What about the CL (Mus musculus [23]) of the same compound?
A: Its CL is < 10%.

Q: And the F (Mus musculus [24])?
A: The F was 37%.
